Reference: ChEMBL document CHEMBL1255441, “Pharmacokinetics of cefotaxime and desacetylcefotaxime in infants during extracorporeal membrane oxygenation” (Antimicrob Agents Chemother, 2010)

What was measured:
Type in all cases: ADME, organism-based
Design in all cases: dose 50 mg/kg, route intravenous
[1] = Volume of distribution in infant during extracorporeal membrane oxygenation at 50 mg/kg, iv dosed 2 to 3 times per day as bolus dose; conditions: human, in vivo
Summary of the method: (§1)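 Infants on ECMO (n=37; PNA 0.67–199 days; 2.0–6.2 kg). Cefotaxime given as an IV bolus (≤3 min) into the extracorporeal line after the oxygenator. Dosing: 50 mg/kg b.i.d. for PNA <1 week, 50 mg/kg t.i.d. for 1–4 weeks, 37.5 mg/kg q.i.d. for >4 weeks. Routine venous circuit samples (EDTA), including post-decannulation up to 24 h. Cefotaxime and desacetyl metabolite measured by LC-MS (LOQ 0.2 mg/liter). One-compartment NONMEM population model.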

[2] = Clearance in infant weighing 2 to 6.2 kg weight during extracorporeal membrane oxygenation at 50 mg/kg, iv dosed 2 to 3 times per day as bolus dose; conditions: human, in vivo; summary of the method: as §1
[3] = Clearance in infant weighing 2 to 6.2 kg weight at 50 mg/kg, iv dosed 2 to 3 times per day as bolus dose; conditions: human, in vivo; summary of the method: as §1
[4] = Clearance in infant during extracorporeal membrane oxygenation at 50 mg/kg, iv dosed 2 to 3 times per day as bolus dose; conditions: human, in vivo; summary of the method: as §1
Homo sapiens [5] = experiment: Elimination half life in infant weighing 2 to 6.2 kg weight during extracorporeal membrane oxygenation assessed as desacetylcefotaxime at 50 mg/kg, iv dosed 2 to 3 times per day as bolus dose; conditions: in vivo; summary of the method: as §1
Homo sapiens [6] = experiment: Clearance in infant weighing 2 to 6.2 kg weight after extracorporeal membrane oxygenation assessed as desacetylcefotaxime at 50 mg/kg, iv dosed 2 to 3 times per day as bolus dose; conditions: in vivo; summary of the method: as §1
[7] = Clearance in infant weighing 2 to 6.2 kg weight after extracorporeal membrane oxygenation at 50 mg/kg, iv dosed 2 to 3 times per day as bolus dose measured after 72 hrs; conditions: human, in vivo; summary of the method: as §1
[8] = Elimination half life in infant weighing 2 to 6.2 kg weight during extracorporeal membrane oxygenation at 50 mg/kg, iv dosed 2 to 3 times in a day bolus dose; conditions: human, in vivo, read-out: beta t1/2 (converted); summary of the method: as §1
Homo sapiens [9] = experiment: Clearance in infant during extracorporeal membrane oxygenation assessed as desacetylcefotaxime at 50 mg/kg, iv dosed 2 to 3 times per day as bolus dose; conditions: in vivo; summary of the method: as §1
Homo sapiens [10] = experiment: Volume of distribution in infant during extracorporeal membrane oxygenation assessed as desacetylcefotaxime at 50 mg/kg, iv dosed 2 to 3 times per day as bolus dose; conditions: in vivo; summary of the method: as §1
Homo sapiens [11] = experiment: Clearance in infant weighing 2 to 6.2 kg weight after extracorporeal membrane oxygenation assessed as desacetylcefotaxime at 50 mg/kg, iv dosed 2 to 3 times per day as bolus dose measured after 72 hrs; conditions: in vivo; summary of the method: as §1
[12] = Clearance in infant weighing 2 to 6.2 kg weight after extracorporeal membrane oxygenation at 50 mg/kg, iv dosed 2 to 3 times per day as bolus dose; conditions: human, in vivo; summary of the method: as §1
Homo sapiens [13] = experiment: Clearance in infant weighing 2 to 6.2 kg weight assessed as desacetylcefotaxime at 50 mg/kg, iv dosed 2 to 3 times per day as bolus dose; conditions: in vivo; summary of the method: as §1

- Vd [1]: 1.82 L
- clearance [2]: 4.33 mL/min
- clearance [3]: 5 mL/min
- clearance [4]: 6 mL/min
- beta t1/2 (Homo sapiens [5]): 0.8 h
- CL (Homo sapiens [6]): 0.18 L/h
- clearance [7]: 6.67 mL/min
- half-life [8]: 1.6 h
- CL (Homo sapiens [9]): 1.46 L/h
- Vd (Homo sapiens [10]): 11 L
- CL (Homo sapiens [11]): 1.38 L/h
- clearance [12]: 3.67 mL/min
- CL (Homo sapiens [13]): 1.37 L/h
Structure (SMILES): CO/N=C(\C(=O)N[C@@H]1C(=O)N2C(C(=O)O)=C(COC(C)=O)CS[C@H]12)c1csc(N)n1 [CEFOTAXIME]
